Screens deposited in PubChem by The Scripps Research Institute Molecular Screening Center.
Only some compounds are listed: those with a hit (about 2.7% of all), similar ones and a draw of the others.
RBBP9 inh: human RBBP9 inhibitors, primary screen, biochemical, fluorescence polarization, FP-Rh probe, HTS | Serine hydrolase RBBP9 (Homo sapiens), O75884 | recombinant RBBP9 | inhibition, % at 7.94 µM | 0.2% of 220,000 active | AID 1515, 2009;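 active = inhibition above the campaign mean of all tested compounds plus 3 SD, cut at about 14% in these data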;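 note: plate controls were DMSO wells with RBBP9 for no effect and wells lacking RBBP9 protein for full effect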
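Assay system: recombinant human RBBP9; Reagent: Serine-hydrolase probe FP-Rh, 375 nM pre-mixing; Doses: 7.94 µM single dose, 0.794% DMSO; Incubation: 30 min then 45 min, 25 °C; Detection: fluorescence polarization (mP), excitation 525 nm, emission 598 nm; Evaluation: percent inhibition from mP, scaled between DMSO and no-protein wells.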
PRMT1 FP inh: PRMT1 methyltransferase inhibitors, primary screen, biochemical, fluorescence polarization; Protein arginine N-methyltransferase 1 (Homo sapiens), Q99873; recombinant PRMT1, activity-based probe fluorescence polarization; 1.3% of 370,000 active; inhibition, % at 2.79 µM; AID 652257, 2013;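 active = inhibition above about 21% made by adding two undisclosed values, limit read from the data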
GSTO1 inh: inhibitors of recombinant GSTO1, primary screen, counter-screen for RBBP9 inhibitor project, biochemical, fluorescence polarization | activity-based probe fluorescence polarization | inhibition, % at 5.96 µM | 1.1% of 300,000 active;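 active = inhibition above the campaign mean inhibition plus 3 SD, cut at about 35% in these data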;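 note: 0% = GSTO1-1 with DMSO and 100% = wells lacking GSTO1-1 enzyme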
SIAE primary: human SIAE inhibitors, primary screen, biochemical, fluorescence polarization, FP-Rh probe, 1536-well HTS; Sialate O-acetylesterase (Homo sapiens), Q9HAT2; SIAE FP-Rh probe binding; inhibition, % at 9.66 µM; 0.69% of 370,000 active; AID 1053197, 2014;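 active = inhibition above a cutoff: mean of compounds within the control limits plus 3 SD of those, cut at about 17% in these data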;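 note: 0% = plate median of compound wells and 100% = probe without SIAE protein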
Target sequence (Q9HAT2 whole entry, looked up): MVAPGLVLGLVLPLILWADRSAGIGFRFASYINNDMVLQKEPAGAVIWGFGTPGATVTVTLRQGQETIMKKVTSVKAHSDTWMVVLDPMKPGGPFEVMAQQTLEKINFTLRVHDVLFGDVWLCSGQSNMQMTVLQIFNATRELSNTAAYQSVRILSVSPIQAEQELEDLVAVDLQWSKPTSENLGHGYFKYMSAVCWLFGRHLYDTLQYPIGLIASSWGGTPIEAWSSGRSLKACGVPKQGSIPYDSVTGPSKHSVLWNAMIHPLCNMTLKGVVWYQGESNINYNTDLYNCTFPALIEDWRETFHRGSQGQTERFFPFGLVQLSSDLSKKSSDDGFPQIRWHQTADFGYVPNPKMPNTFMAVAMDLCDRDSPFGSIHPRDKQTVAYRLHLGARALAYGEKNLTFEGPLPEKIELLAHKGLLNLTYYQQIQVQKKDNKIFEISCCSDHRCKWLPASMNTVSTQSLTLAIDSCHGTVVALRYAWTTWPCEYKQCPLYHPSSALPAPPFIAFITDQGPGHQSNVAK
PAD4 FP inh: human PAD4 inhibitors, primary screen, biochemical, fluorescence polarization, 1536-well format; inhibition, % at 6.36 µM; recombinant PAD4, RCA probe fluorescence polarization; 0.41% of 330,000 active; Protein-arginine deiminase type-4 (Homo sapiens), Q9UM07;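 active = percent inhibition above a cutoff equal to the mean of all tested compounds plus 3 SD, cut at about 15% in these data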;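 note: 0% = PAD4 with RCA probe and DMSO and 100% = probe without PAD4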
* = called active by the depositor; x = no result shown.

SMILES	RBBP9 inh	PRMT1 FP inh	GSTO1 inh	SIAE primary	PAD4 FP inh
COC(=O)NC(NS(=O)(=O)c1ccccc1)(C(=O)OC)C(F)(F)F (centres undefined)	-6	-2	36*	8	-1
CC1(C(=O)NC2CCc3ccccc32)CCN1CCc1ccccc1 (centres undefined)	x	2	x	-6	x
CS(=O)(=O)N(Cc1ccc(Cl)cc1)c1ccc(C(=O)NCC2CCCO2)cc1 (centres undefined)	2	-1	-13	-4	-3
Fc1cccc(C[n+]2csc3ccccc32)c1	-11	75*	3	-2	12
COc1ccc(N2C(=O)CC(Nc3ccc(N4CCOCC4)cc3)C2=O)c(OC)c1 (centres undefined)	-3	14	17	30*	10
CC1=C(C(=O)NCCN2CCOCC2)C2(CCC(C)CC2)OC1=O (centres undefined)	-2	2	-2	-2	0
COC(=O)C1=C(C)N(Cc2ccco2)C(=O)/C1=C\c1ccc([N+](=O)[O-])cc1	7	24*	12	5	-2
CCc1ccc(NC(=O)CSc2nccn(-c3ccc4c(c3)OCCO4)c2=O)cc1	x	22*	x	-3	x
CC(C)(C)c1ccc(-c2nnc3sc(-c4ccccn4)nn23)cc1	-3	22*	-7	9	-1
C/C(=C\C(=O)c1cccnc1)Nc1ccc(C(=O)O)cc1	-10	-4	0	8	4
COc1ccc(CNC(=O)COC(=O)CCC(=O)c2cccs2)cc1	-6	1	-3	-2	-1
CCN(CC)S(=O)(=O)c1ccc(C(=O)NCc2n[nH]c(=S)n2-c2ccccc2OC)cc1	-7	0	5	3	0
Cc1cc(C)c(NC(=O)COC(=O)c2cccc3c2C(=O)c2ccccc2C3=O)c(C)c1	-6	1	-3	2	-6
CC(C)(C)NC(=O)NC(=O)CSc1nnc(COc2ccccc2Cl)o1	-5	3	36*	1	0
C/C(=N\NC(=O)c1ccccc1O)c1cccc(NC(=O)c2ccccc2)c1	x	-2	5	6	-5
COc1ccc(N(C(=O)CCl)C(C(=O)NC2CCCCC2)c2cccnc2)cc1 (centres undefined)	-12	1	98*	0	2
N#Cc1ccc(Oc2c(Cl)cncc2Cl)cc1	x	-1	-7	0	0
CCOc1ccc(N2C(=O)CC(N3CCN(C(=O)CN4CCCC4)CC3)C2=O)cc1 (centres undefined)	-3	6	1	-2	-2
COc1cccc(C(=O)CSc2nnc(-c3cc(OC)c(OC)c(OC)c3)o2)c1	-8	-4	11	6	-5
COc1ccccc1N1C(=O)CC(N(O)c2ccccc2)C1=O (centres undefined)	-7	0	7	10	5
COc1ccc(S[C@]2(C(=O)N3CCN(c4ncccn4)CC3)CC(=O)N(c3ccc(C#N)cc3)[C@@H]2c2ccc(OC)cc2)cc1	x	4	x	-6	x
COC1=C(Br)C(=O)c2nc(C)ccc2C1=O	x	28*	x	-7	x
COc1cc2[nH]c(C(=O)NN)c(N)c2cc1OC	-2	x	39*	x	8
Cc1ccc(C)n1-c1cccc(C(=O)O)c1	x	x	53*	x	7
CCC(C)NC(=O)CCS(=O)(=O)c1ccc(Br)s1 (centres undefined)	-8	-1	5	5	-10
SMILES	RBBP9 inh	PRMT1 FP inh	GSTO1 inh	SIAE primary	PAD4 FP inh
CC(/C=C/c1ccccc1F)=N\NC(=O)C(C)C	-7	0	1	3	1
Cc1ccccc1N1CCN(c2ccccc2NC(=O)/C=C\C(=O)O)CC1	x	-2	x	1	x
O=C1CC(c2ccc(Cl)cc2)c2c(O)cc(O)cc2O1 (centres undefined)	x	0	37*	3	0
NS(=O)(=O)c1ccc2c(c1)C1C=CCC1C(C1CC=CCC1)N2 (centres undefined)	-1	37*	37*	10	-7
CCCOc1ccc(N2C(=O)CC(N3CCOCC3)C2=O)cc1 (centres undefined)	3	8	0	3	4
COc1ccc(S(=O)(=O)N2CCCCC2)cc1C(=O)N1CCCC1	x	-5	x	-15	x
O=c1cc(CSc2nc(NCc3ccccc3)c3ccccc3n2)nc2ccc(Cl)cn12	-4	-1	42*	4	5
